Tests used:
SNB-75 = experiment: Cytotoxicity against human SNB75 cells assessed as cell growth at 10 uM after 48 hrs relative to control; assay type: functional; settings: SNB-75, 48 h, read-out: Activity
Summary of the method: (§1)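 Submitted to the National Cancer Institute for a single-dose screen at 10 micromolar against 60 cancer cell lines. Growth is expressed relative to negative-control cultures.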

BT-549 = experiment: Cytotoxicity against human BT549 cells assessed as cell growth at 10 uM after 48 hrs relative to control; assay type: functional; settings: BT-549, 48 h, read-out: Activity
Summary of the method: (§2)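 Run at the National Cancer Institute as a single-dose screen across its 60-cell-line cancer panel. Compound was tested at 10 micromolar, and growth was expressed as a percentage of negative-control cultures.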

T47D = experiment: Cytotoxicity against human T47D cells assessed as cell growth at 10 uM after 48 hrs relative to control; assay type: functional; settings: read-out: Activity; summary of the method: as §1
SK-MEL-28 = experiment: Cytotoxicity against human SK-MEL-28 cells assessed as cell growth at 10 uM after 48 hrs relative to control; assay type: functional; settings: SK-MEL-28, 48 h, read-out: Activity; summary of the method: as §2
A498 = experiment: Cytotoxicity against human A498 cells assessed as cell growth at 10 uM after 48 hrs relative to control; assay type: functional; settings: A498, 48 h, read-out: Activity; summary of the method: as §2
HOP-62 = experiment: Cytotoxicity against human HOP62 cells assessed as cell growth at 10 uM after 48 hrs relative to control; assay type: functional; settings: HOP-62, 48 h, read-out: Activity; summary of the method: as §2
HOP-92 = experiment: Cytotoxicity against human HOP92 cells assessed as cell growth at 10 uM after 48 hrs relative to control; assay type: functional; settings: HOP-92, 48 h, read-out: Activity; summary of the method: as §2
SK-MEL-5 = experiment: Cytotoxicity against human SK-MEL-5 cells assessed as cell growth at 10 uM after 48 hrs relative to control; assay type: functional; settings: SK-MEL-5, 48 h, read-out: Activity; summary of the method: as §2
HCT-15 = experiment: Cytotoxicity against human HCT15 cells assessed as cell growth at 10 uM after 48 hrs relative to control; assay type: functional; settings: HCT-15, 48 h, read-out: Activity; summary of the method: as §2
MDA-MB-435 = experiment: Cytotoxicity against human MDA-MB-435 cells assessed as cell growth at 10 uM after 48 hrs relative to control; assay type: functional; settings: MDA-MB-435, 48 h, read-out: Activity; summary of the method: as §2
MOLT-4 = experiment: Cytotoxicity against human MOLT4 cells assessed as cell growth at 10 uM after 48 hrs relative to control; assay type: functional; settings: MOLT-4, 48 h, read-out: Activity; summary of the method: as §2
SF-295 = experiment: Cytotoxicity against human SF295 cells assessed as cell growth at 10 uM after 48 hrs relative to control; assay type: functional; settings: SF-295, 48 h, read-out: Activity; summary of the method: as §2
COLO 205 = experiment: Cytotoxicity against human COLO205 cells assessed as cell growth at 10 uM after 48 hrs relative to control; assay type: functional; settings: COLO 205, 48 h, read-out: Activity; summary of the method: as §2
OVCAR-8 = experiment: Cytotoxicity against human OVCAR8 cells assessed as cell growth at 10 uM after 48 hrs relative to control; assay type: functional; settings: OVCAR-8, 48 h, read-out: Activity; summary of the method: as §2
SK-OV-3 = experiment: Cytotoxicity against human SKOV3 cells assessed as cell growth at 10 uM after 48 hrs relative to control; assay type: functional; settings: SK-OV-3, 48 h, read-out: Activity; summary of the method: as §2
IGROV-1 = experiment: Cytotoxicity against human IGROV1 cells assessed as cell growth at 10 uM after 48 hrs relative to control; assay type: functional; settings: IGROV-1, 48 h, read-out: Activity; summary of the method: as §2
KM12 = experiment: Cytotoxicity against human KM12 cells assessed as cell growth at 10 uM after 48 hrs relative to control; assay type: functional; settings: KM12, 48 h, read-out: Activity; summary of the method: as §2
SR [1] = experiment: Cytotoxicity against human SR cells assessed as cell growth at 10 uM after 48 hrs relative to control; assay type: functional; settings: read-out: Activity; summary of the method: as §1
HL-60(TB) = experiment: Cytotoxicity against human HL-60(TB) cells assessed as cell growth at 10 uM after 48 hrs relative to control; assay type: functional; settings: HL-60, 48 h, read-out: Activity
Summary of the method: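 Run at the NCI as a single-dose screen: each compound at 10 micromolar across the 60-cancer-cell-line panel. Growth of each cell line in compound-containing media was expressed relative to negative-control cultures.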

786-0 = experiment: Cytotoxicity against human 786-0 cells assessed as cell growth at 10 uM after 48 hrs relative to control; assay type: functional; settings: 786-0, 48 h, read-out: Activity; summary of the method: as §2
SN12C = experiment: Cytotoxicity against human SN12C cells assessed as cell growth at 10 uM after 48 hrs relative to control; assay type: functional; settings: read-out: Activity; summary of the method: as §1
OVCAR-4 = experiment: Cytotoxicity against human OVCAR4 cells assessed as cell growth at 10 uM after 48 hrs relative to control; assay type: functional; settings: OVCAR-4, 48 h, read-out: Activity; summary of the method: as §2
SF-539 = experiment: Cytotoxicity against human SF539 cells assessed as cell growth at 10 uM after 48 hrs relative to control; assay type: functional; settings: SF-539, 48 h, read-out: Activity; summary of the method: as §2
ACHN = experiment: Cytotoxicity against human ACHN cells assessed as cell growth at 10 uM after 48 hrs relative to control; assay type: functional; settings: read-out: Activity; summary of the method: as §2
HT-29 = experiment: Cytotoxicity against human HT-29 cells assessed as cell growth at 10 uM after 48 hrs relative to control; assay type: functional; settings: HT-29, 48 h, read-out: Activity; summary of the method: as §2
NCI-H226 = experiment: Cytotoxicity against human NCI-H226 cells assessed as cell growth at 10 uM after 48 hrs relative to control; assay type: functional; settings: NCI-H226, 48 h, read-out: Activity; summary of the method: as §2
NCI-H460 = experiment: Cytotoxicity against human NCI-H460 cells assessed as cell growth at 10 uM after 48 hrs relative to control; assay type: functional; settings: NCI-H460, 48 h, read-out: Activity; summary of the method: as §2
[2] = Cytotoxicity against human RPMI-8226 cells after 48 hrs; assay type: functional; settings: RPMI-8226, 48 h
SR [3] = experiment: Cytotoxicity against human SR cells after 48 hrs; assay type: functional
Summary of the method: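 Dose-dependent growth inhibition was assessed at the National Cancer Institute against its cancer cell line panel as a follow-up to the 10 micromolar single-dose screen.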

[4] = biological target: T1, Proteasome Macropain subunit MB1 (Homo sapiens) (UniProt P28074)
T1 sequence (whole entry): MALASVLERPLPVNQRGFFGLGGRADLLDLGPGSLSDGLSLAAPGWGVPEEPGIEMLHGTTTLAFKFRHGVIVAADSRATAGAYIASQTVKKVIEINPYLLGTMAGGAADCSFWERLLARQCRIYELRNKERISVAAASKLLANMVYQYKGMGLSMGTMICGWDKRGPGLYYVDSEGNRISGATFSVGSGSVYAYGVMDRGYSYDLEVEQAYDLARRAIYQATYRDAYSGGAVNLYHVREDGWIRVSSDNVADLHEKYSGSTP

SMILES | growth at 10 µM (SNB-75) [%] | growth at 10 µM (BT-549) [%] | growth at 10 µM (T47D) [%] | growth at 10 µM (SK-MEL-28) [%] | growth at 10 µM (A498) [%] | growth at 10 µM (HOP-62) [%] | growth at 10 µM (HOP-92) [%] | growth at 10 µM (SK-MEL-5) [%] | growth at 10 µM (HCT-15) [%] | growth at 10 µM (MDA-MB-435) [%] | growth at 10 µM (MOLT-4) [%] | growth at 10 µM (SF-295) [%] | growth at 10 µM (COLO 205) [%] | growth at 10 µM (OVCAR-8) [%] | growth at 10 µM (SK-OV-3) [%] | growth at 10 µM (IGROV-1) [%] | growth at 10 µM (KM12) [%] | growth at 10 µM (SR [1]) [%] | growth at 10 µM (HL-60(TB)) [%] | growth at 10 µM (786-0) [%] | also measured
COC(=O)[C@@H](NC(=O)N[C@H](C(=O)N[C@H]1CCCCNC(=O)/C=C/[C@H](Cc2c[nH]c3ccccc23)NC1=O)C(C)C)C(C)C | -34 | 8.05 | -9.26 | 41.9 | 37.9 | 95 | 18 | 60.6 | 109 | -81.5 | 8.54 | 85.4 | 58.9 | 97.1 | 15.4 | 24.7 | 74.5 | 9.87 | 17.6 | 83.9 | growth at 10 µM (SN12C): 2.96%; growth at 10 µM (OVCAR-4): 2.98%; growth at 10 µM (SF-539): -14.4%; growth at 10 µM (ACHN): 90.8%; growth at 10 µM (HT-29): 3.42%; growth at 10 µM (NCI-H226): 15.1%; growth at 10 µM (NCI-H460): 45.5%
COC(=O)[C@@H](NC(=O)N[C@@H](Cc1ccccc1)C(=O)N[C@H]1CCCCNC(=O)/C=C/[C@H](C(C)C)NC1=O)C(C)C | -27.8 | 29.6 | -3.59 | 52.1 | 104 | 84.4 | 18.9 | 34 | 94.2 | -59.9 | 49.2 | 101 | 78.5 | 92.3 | 101 | 45.1 | 30.5 | 8.54 | 62.5 | 97.5 | growth at 10 µM (SN12C): 75.6%; growth at 10 µM (OVCAR-4): 56.6%; growth at 10 µM (SF-539): 5.04%; growth at 10 µM (ACHN): 102%; growth at 10 µM (HT-29): 31.1%; growth at 10 µM (NCI-H226): 54.7%; growth at 10 µM (NCI-H460): 59.6%
COC(=O)[C@@H](NC(=O)N[C@@H](Cc1ccccc1)C(=O)N[C@H]1CCCCNC(=O)/C=C/[C@H](Cc2c[nH]c3ccccc23)NC1=O)C(C)C | 33 | 26.6 | 34.4 | 62.7 | 78.2 | 113 | 91.3 | 63.9 | 110 | 1.21 | 13.9 | 99.7 | 94 | 98.9 | 95.4 | 61.4 | 94.6 | 21.9 | 55.3 | 99.7 | GI50 [2]: 0.343 µM; GI50 (SR [3]): 0.453 µM; growth at 10 µM (SN12C): 80.1%; growth at 10 µM (OVCAR-4): 102%; growth at 10 µM (SF-539): 17.5%; growth at 10 µM (ACHN): 101%; growth at 10 µM (HT-29): 29.7%; growth at 10 µM (NCI-H226): 65.7%; growth at 10 µM (NCI-H460): 99.1%
COC(=O)[C@@H](NC(=O)N[C@H](C(=O)N[C@H]1CCCCNC(=O)/C=C/[C@H](C(C)C)NC1=O)C(C)C)C(C)C | -34.6 | 5.44 | -31.7 | 30.2 | 43.2 | 22.9 | -8.79 | -4.25 | 98.2 | -55.5 | 10.2 | 58.9 | 51.7 | 86.4 | 47.5 | 33.4 | 1.78 | 7.05 | 27.2 | 83.3 | GI50 [2]: 3.97 µM; GI50 (SR [3]): 5.13 µM; growth at 10 µM (SN12C): 15.8%; growth at 10 µM (OVCAR-4): 6.22%; growth at 10 µM (SF-539): -19.4%; growth at 10 µM (ACHN): 96.4%; growth at 10 µM (HT-29): 11.7%; growth at 10 µM (NCI-H226): -24%; growth at 10 µM (NCI-H460): 28.9%
COC(=O)[C@@H](NC(=O)N[C@@H](Cc1ccccc1)C(=O)N[C@H]1CCCCNC(=O)/C=C/[C@H](Cc2ccccc2)NC1=O)C(C)C | -40.2 | 3.25 | 8.25 | 33.3 | 40.7 | 51.6 | 15.7 | 18.6 | 101 | -69.1 | -0.13 | 51.3 | 44.6 | 82 | 61.1 | 30.6 | 7.99 | 1.45 | 20.9 | 71.8 | GI50 [2]: 2.72 µM; Kin [4]: 0.000623 s⁻¹; GI50 (SR [3]): 2.78 µM; growth at 10 µM (SN12C): 29.5%; growth at 10 µM (OVCAR-4): 53.3%; growth at 10 µM (SF-539): -22.2%; growth at 10 µM (ACHN): 91.4%; growth at 10 µM (HT-29): 14.5%; growth at 10 µM (NCI-H226): -44.2%; growth at 10 µM (NCI-H460): 35.6%

Reference: ChEMBL document CHEMBL3612027, “Substrate-guided optimization of the syringolins yields potent proteasome inhibitors with activity against leukemia cell lines” (Bioorg Med Chem, 2015)
